In ChEMBL document CHEMBL4665652, “Discovery of novel quinoline sulphonamide derivatives as potent, selective and orally active RORγ inverse agonists” (Bioorg Med Chem Lett, 2019):

Legend:
[1] = Ratio of AUClast in mouse at 30 mg/kg, po to AUClast in mouse at 10 mg/kg, po; type: ADME, organism-based; details: in vivo
Outline: (§1)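 Mice dosed orally at 10, 30 or 100 mg/kg as a suspension in 1% methylcellulose 400cp + 0.1% Poloxamer (188). Tmax, Cmax, AUClast and oral t1/2 were taken from plasma concentration–time profiles. Ratios are the value at each dose over the value at 10 mg/kg.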

[2] = Ratio of AUClast in mouse at 100 mg/kg, po to AUClast in mouse at 10 mg/kg, po; type: ADME, organism-based; details: in vivo; outline: as §1
[3] = Half life in mouse at 1 mg/kg, iv; type: ADME, organism-based; details: in vivo
Outline: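 Mouse PK with iv 1 mg/kg and po 10 mg/kg, oral dose as a suspension in 1% methylcellulose 400cp + 0.1% Poloxamer 188. Plasma clearance (total and unbound), iv t1/2 and oral bioavailability F were derived from the iv and po profiles.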

[4] = (§2) In vivo inverse agonist activity at RORgamma in MOG(35-55) peptide/PTX-induced mechanistic C57BL/6 mouse model assessed as anti-CD3 induced IL-10 level in serum at 100 mg/kg, po dosed for 5 days during MOG/PTX priming and followed by 45 mins prior to anti-CD3 challenge and measured after 2 hrs (reference value: -11%); type: functional; details: time 5 day
Outline: (§3)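 Mice immunized with mouse MOG35-55 peptide plus pertussis toxin. After 5 days, compound given orally as a suspension in methylcellulose 400cp + 1% poloxamer, 45 min before an anti-CD3 challenge. Circulating cytokines measured 2 h later. Comparison vs vehicle by Dunnett post test.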

[5] = AUClast in mouse at 100 mg/kg, po; type: ADME, organism-based; design: time 0 - last, route oral, dose 100 mg/kg; details: in vivo
Outline: (§4)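 Oral ascending-dose PK in mice at 100 mg/kg (ratios against 10 mg/kg), given as a suspension in 1% methylcellulose 400cp + 0.1% Poloxamer. Cmax, AUClast and t1/2 come from plasma profiles.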

[6] = as §2, with “30” for “100”; type: functional; details: time 5 day; outline: as §3
[7] = Unbound plasma clearance in mouse at 10 mg/kg, po or 1 mg/kg, iv; type: ADME, organism-based; details: in vivo
Outline: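 Mouse PK using two routes: iv at 1 mg/kg and po at 10 mg/kg. The po dose was a suspension in 1% methylcellulose 400cp + 0.1% Poloxamer 188. Unbound plasma clearance derived from the plasma profiles.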

[8] = as §2, with “IL-17A” for “IL-10”, “10” for “100”, “relative to control” for “(reference value: -11%)”; type: functional; details: time 5 day; outline: as §3
CYP3A4 = CYP3A4 (Homo sapiens, UniProt P08684); assay: Inhibition of CYP3A4 (unknown origin) at 1 uM relative to control; type: ADME
Cytochrome P450 2C9 = Cytochrome P450 2C9 (Homo sapiens, UniProt P11712); assay: Drug metabolism assessed as CYP2C9 (unknown origin) mediated metabolite formation; type: ADME
[9] = as §2, with “IL-22” for “IL-10”, “relative to control” for “(reference value: -11%)”; type: functional; details: time 5 day; outline: as §3
[10] = as §2, with “IL-2” for “IL-10”, “relative to control” for “(reference value: -11%)”; type: functional; details: time 5 day; outline: as §3
[11] = as §2, with “10” for “100”; type: functional; details: time 5 day; outline: as §3
[12] = as §2, with “IL-17F” for “IL-10”, “30” for “100”, “relative to control” for “(reference value: -11%)”; type: functional; details: time 5 day; outline: as §3
[13] = as §2, with “IL-22” for “IL-10”, “30” for “100”, “relative to control” for “(reference value: -11%)”; type: functional; details: time 5 day; outline: as §3
[14] = Cmax in mouse at 10 mg/kg, po; type: ADME, organism-based; design: route oral, dose 10 mg/kg; details: in vivo; outline: as §1
CYP2C9 = CYP2C9 (Homo sapiens, UniProt P11712); assay: Inhibition of CYP2C9 (unknown origin) at 1 uM relative to control; type: ADME
[15] = molecular target: T1, Nuclear receptor ROR-gamma (Homo sapiens, UniProt P51449); assay: Inverse agonist activity at RORgamma in human CD4+ T cells assessed as inhibition of IL17A secretion after 72 hrs by ELISA; type: cell-based, CD4+ve Th
T1 sequence (P51449 whole entry): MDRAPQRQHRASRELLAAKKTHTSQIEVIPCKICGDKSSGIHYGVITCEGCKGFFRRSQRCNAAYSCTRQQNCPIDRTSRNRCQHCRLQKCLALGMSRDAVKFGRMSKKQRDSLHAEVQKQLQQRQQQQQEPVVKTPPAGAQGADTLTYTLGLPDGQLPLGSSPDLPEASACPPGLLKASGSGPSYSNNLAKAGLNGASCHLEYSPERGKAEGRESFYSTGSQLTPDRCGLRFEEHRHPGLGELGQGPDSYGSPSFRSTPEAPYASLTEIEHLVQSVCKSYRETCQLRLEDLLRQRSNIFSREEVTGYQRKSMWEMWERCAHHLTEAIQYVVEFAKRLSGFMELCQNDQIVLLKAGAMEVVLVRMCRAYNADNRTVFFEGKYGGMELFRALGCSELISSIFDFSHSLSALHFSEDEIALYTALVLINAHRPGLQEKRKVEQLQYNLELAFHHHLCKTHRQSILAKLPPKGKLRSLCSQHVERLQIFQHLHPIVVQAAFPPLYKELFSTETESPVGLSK

[16] = Cmax in mouse at 100 mg/kg, po; type: ADME, organism-based; design: route oral, dose 100 mg/kg; details: in vivo; outline: as §4
[17] = molecular target: T1, Nuclear receptor ROR-gamma; assay: Inverse agonist activity at pSG5GAL4-DBD/LBD fused human RORgamma receptor expressed in COS7 cells co-expressing 5 copies of GAL4 response element after 18 hrs by luciferase reporter gene based assay; type: cell-based
Mus musculus [18] = assay: (§5) In vivo inverse agonist activity at RORgamma in po dosed MOG(35-55) peptide/PTX-induced mechanistic C57BL/6 mouse model assessed as anti-CD3 induced IL-17A level in serum dosed for 5 days during MOG/PTX priming and followed by 45 mins prior to anti-CD3 challenge and measured after 2 hrs relative to control; type: functional, organism-based; details: dose mg/kg 10-100, time 5.0 day; outline: as §3
[19] = Stability in mouse microsomes assessed as unbound intrinsic clearance; type: ADME, Microsome
Outline: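 Unbound intrinsic clearance measured in human and mouse liver microsomes, expressed in L/h/kg. Values are geometric means of at least two separate runs.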

Mus musculus [20] = assay: as §5, with “IL-17F” for “IL-17A”; type: functional, organism-based; details: dose mg/kg 10-100, time 5.0 day; outline: as §3
[21] = Ratio of Cmax in mouse at 30 mg/kg, po to Cmax in mouse at 10 mg/kg, po; type: ADME, organism-based; details: in vivo
Outline: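 Mice dosed orally with an ascending-dose series at 10, 30 and 100 mg/kg. Compound given as a suspension in 1% methylcellulose 400cp + 0.1% poloxamer. Plasma Tmax taken from the concentration profiles. The Cmax ratio is expressed relative to the 10 mg/kg dose.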

Chain of Cytochrome P450 2C9 (P11712 whole entry): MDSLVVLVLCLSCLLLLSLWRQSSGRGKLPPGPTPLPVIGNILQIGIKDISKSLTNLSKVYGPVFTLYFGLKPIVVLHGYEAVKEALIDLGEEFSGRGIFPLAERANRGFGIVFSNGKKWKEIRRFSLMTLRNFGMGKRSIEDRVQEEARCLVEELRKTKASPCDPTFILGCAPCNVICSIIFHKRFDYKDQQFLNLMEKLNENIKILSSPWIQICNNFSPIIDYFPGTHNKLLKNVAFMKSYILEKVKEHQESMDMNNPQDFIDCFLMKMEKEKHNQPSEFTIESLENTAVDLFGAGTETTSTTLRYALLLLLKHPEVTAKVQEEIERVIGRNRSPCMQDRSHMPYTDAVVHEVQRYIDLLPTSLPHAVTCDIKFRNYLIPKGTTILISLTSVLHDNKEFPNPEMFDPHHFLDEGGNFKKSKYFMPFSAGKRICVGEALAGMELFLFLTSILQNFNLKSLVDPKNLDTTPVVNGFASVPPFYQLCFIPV
Chain of CYP2C9 (P11712 whole entry): as above
Chain of CYP3A4 (P08684 whole entry): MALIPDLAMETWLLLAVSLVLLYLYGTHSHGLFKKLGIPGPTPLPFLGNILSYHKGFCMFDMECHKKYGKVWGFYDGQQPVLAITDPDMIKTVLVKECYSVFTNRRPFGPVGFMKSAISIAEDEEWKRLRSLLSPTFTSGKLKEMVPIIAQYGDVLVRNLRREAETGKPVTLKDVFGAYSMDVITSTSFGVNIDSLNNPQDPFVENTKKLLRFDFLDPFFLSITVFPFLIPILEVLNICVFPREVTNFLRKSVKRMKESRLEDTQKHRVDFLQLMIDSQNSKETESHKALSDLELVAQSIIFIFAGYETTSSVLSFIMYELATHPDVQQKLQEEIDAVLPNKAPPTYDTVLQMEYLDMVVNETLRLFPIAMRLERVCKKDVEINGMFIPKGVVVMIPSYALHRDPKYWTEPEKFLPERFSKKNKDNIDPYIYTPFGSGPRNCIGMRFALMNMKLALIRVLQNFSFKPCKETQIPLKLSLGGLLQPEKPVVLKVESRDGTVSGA

- Ratio [1]: 8.8
- Ratio [2]: 58
- half-life [3]: 9.6 min
- AUC(0-t) [5]: 270 µg·h/mL
- CL free [7]: 1620 mL/min/kg
- inhibition at 1 µM (CYP3A4): 99%
- Fm (Cytochrome P450 2C9): 6%
- Cmax [14]: 3320 ng/mL
- inhibition at 1 µM (CYP2C9): 100%
- EC50 [15]: 150 nM
- Cmax [16]: 27500 ng/mL
- EC50 [17]: 220 nM
- CL free [19]: 100 mL/min/kg
- Ratio [21]: 3.5
SMILES: CNC(=O)[C@@H]1CCCN1S(=O)(=O)c1ccc(Cl)c(COc2cccc3c(-c4cncn4C)cc(C(C)C)nc23)c1Cl
- Activity [4]: 807%
- Activity [6]: 66%
- Activity [8]: -23%
- Activity [9]: -45%
- Activity [10]: -46%
- Activity [11]: -3%
- Activity [12]: -49%
- Activity [13]: -46%
- Activity (Mus musculus [18]): Dose-dependent effect
- Activity (Mus musculus [20]): Dose-dependent effect
